Data: publication PMC8511081 (European journal of medicinal chemistry, 2021)
Entries after “also recorded” stand apart in the source; their conditions may differ.

Columns and labels:
sGC [1] = target: T1, sGC (Homo sapiens, UniProt Q02153); type: biochemical; conditions: 100 μM screening on Fe2+-sGC and Fe3+-sGC (Fig. 2)
T1 sequence (Q02153 1-619): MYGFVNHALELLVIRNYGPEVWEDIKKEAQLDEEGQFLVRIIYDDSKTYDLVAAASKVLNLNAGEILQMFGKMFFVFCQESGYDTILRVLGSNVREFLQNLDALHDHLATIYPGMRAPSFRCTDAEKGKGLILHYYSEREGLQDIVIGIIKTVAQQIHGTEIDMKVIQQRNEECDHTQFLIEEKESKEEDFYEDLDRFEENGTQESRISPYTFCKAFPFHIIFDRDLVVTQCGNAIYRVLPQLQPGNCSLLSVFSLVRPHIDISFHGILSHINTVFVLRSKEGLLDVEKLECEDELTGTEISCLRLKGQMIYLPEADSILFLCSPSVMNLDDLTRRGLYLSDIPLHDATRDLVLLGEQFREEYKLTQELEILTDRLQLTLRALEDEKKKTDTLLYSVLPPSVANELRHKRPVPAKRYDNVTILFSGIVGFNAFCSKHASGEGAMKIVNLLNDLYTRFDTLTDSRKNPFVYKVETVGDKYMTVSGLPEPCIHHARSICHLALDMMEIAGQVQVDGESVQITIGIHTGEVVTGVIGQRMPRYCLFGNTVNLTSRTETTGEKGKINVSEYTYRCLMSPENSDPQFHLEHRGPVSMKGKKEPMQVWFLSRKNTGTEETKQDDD
T1 sequence (Q02108 1-690 partner): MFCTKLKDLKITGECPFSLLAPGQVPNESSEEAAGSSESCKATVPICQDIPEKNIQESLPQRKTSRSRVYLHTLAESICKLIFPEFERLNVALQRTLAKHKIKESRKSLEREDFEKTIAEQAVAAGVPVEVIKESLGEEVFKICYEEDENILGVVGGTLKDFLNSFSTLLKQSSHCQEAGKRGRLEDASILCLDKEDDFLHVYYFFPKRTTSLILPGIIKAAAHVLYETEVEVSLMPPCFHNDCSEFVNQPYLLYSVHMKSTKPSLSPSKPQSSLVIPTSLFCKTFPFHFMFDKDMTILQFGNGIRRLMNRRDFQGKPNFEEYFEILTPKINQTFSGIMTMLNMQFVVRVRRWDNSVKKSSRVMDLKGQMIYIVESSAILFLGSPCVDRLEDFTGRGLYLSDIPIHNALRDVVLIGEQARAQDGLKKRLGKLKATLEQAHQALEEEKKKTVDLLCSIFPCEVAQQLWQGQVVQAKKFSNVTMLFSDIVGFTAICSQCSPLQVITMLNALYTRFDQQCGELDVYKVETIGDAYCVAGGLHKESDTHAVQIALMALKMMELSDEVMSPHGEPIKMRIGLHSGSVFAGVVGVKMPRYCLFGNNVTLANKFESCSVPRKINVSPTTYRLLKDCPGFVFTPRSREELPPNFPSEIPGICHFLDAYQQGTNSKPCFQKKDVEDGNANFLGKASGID
In short: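 Human α1/β1 sGC from Sf9 cells was purified on DEAE, Ni-agarose and gel filtration. The ferric form was made by adding 10 μM ODQ at pre-incubation. Then 15 min at 37 °C with 1 mM GTP/[α-32P]GTP; zinc carbonate stop; [32P]cGMP measured.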

[2] = target: T2, human sGC with ferric heme (Fe3+-sGC) (Homo sapiens, UniProt Q02153); experiment: cGMP-forming activity of purified sGC with ferric heme; type: biochemical; conditions: for shape of the activation curve: dose-dependent activation of sGC with ferric heme, Fig. 3; for activation of Fe3+-sGC: 100 μM, Fig. 2B
T2 sequence (Q02153 1-619): T1 sequence (Q02153 1-619)
T2 sequence (Q02108 1-690 partner): T1 sequence (Q02108 1-690 partner)

[3] = target: T3, human sGC with ferrous heme (Fe2+-sGC) (Homo sapiens, UniProt Q02153); experiment: cGMP-forming activity of purified sGC with ferrous heme; type: biochemical; conditions: 100 μM, Fig. 2A
T3 sequence (Q02153 1-619): T1 sequence (Q02153 1-619)
T3 sequence (Q02108 1-690 partner): T1 sequence (Q02108 1-690 partner)
In short: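 Ferrous-heme human α1/β1 sGC, expressed in Sf9 cells and purified through DEAE, Ni-agarose and Superdex 200. Reaction started at 37 °C with 1 mM GTP/[α-32P]GTP (~100000 cpm) for 15 min. Stopped by zinc carbonate precipitation; [32P]cGMP formed.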

sGC [4] = conditions: cited from earlier work

SMILES | sGC activation (sGC [1]) | shape of the activation curve [2] | activation of Fe3+-sGC [2] | also measured
Cc1ccc(C)c(OCCCC(=O)O)c1 [Compound 4b, 4-(2,5-dimethylphenoxy)butanoic acid] | not conducive to sGC activation | – | – | –
Cc1ccc(C(C)C)c(OCCCC(C)(C)C(=O)O)c1 [Compound 7c, 5-(2-isopropyl-5-methylphenoxy)-2,2-dimethylpentanoic acid] | activated both Fe^2+-sGC and Fe^3+-sGC; also recorded: well tolerated | bell-shaped curve | – | –
Cc1ccc(C)c(N(CCCC(C)(C)C(=O)O)C(=O)CCC(=O)O)c1 [Compound 10d, 5-(3-carboxy-N-(2,5-dimethylphenyl)propanamido)-2,2-dimethylpentanoic acid] | – | – | weak, yet statistically significant activation | –
Cc1ccc(C)c(N(CCCC(C)(C)C(=O)O)C(=O)CCCC(=O)O)c1 [Compound 10e, 5-(4-carboxy-N-(2,5-dimethylphenyl)butanamido)-2,2-dimethylpentanoic acid] | – | – | weak, yet statistically significant activation | –
Cc1ccc(C)c(N(CCCC(C)(C)C(=O)O)C(=O)CCCCC(=O)O)c1 [Compound 10f, 6-((4-carboxy-4-methylpentyl)(2,5-dimethylphenyl)amino)-6-oxohexanoic acid] | – | – | weak, yet statistically significant activation | –
Cc1ccc(C)c(N(CCCC(C)(C)C(=O)O)C(=O)CCCCC(=O)N(CCCC(C)(C)C(=O)O)c2cc(C)ccc2C)c1 [Compound 11, 5,5’-(adipoylbis((2,5-dimethylphenyl)azanediyl))bis(2,2-dimethyl-pentanoic acid)] | activated both Fe^2+-sGC and Fe^3+-sGC; also recorded: exhibited sGC activation | typical S-shaped pattern | – | –
CCC(CCCOc1cc(C)ccc1C)C(=O)O (centres unmarked) [Compound 15a, 5-(2,5-dimethylphenoxy)-2-ethylpentanoic acid] | – | – | significantly hampered the activation | activation of Fe2+-sGC [3]: blocked the activation
O=C(O)CCCCN(CCc1ccccc1OCc1ccc(CCc2ccccc2)cc1)Cc1ccc(C(=O)O)cc1 [cinaciguat] | – | – | – | estimated EC50 (sGC [4]): low nanomolar range

More lines, main results first:

sGC activation (sGC [1]) | shape of the activation curve [2] | SMILES | activation of Fe3+-sGC [2] | also measured
not conducive to sGC activation | – | Cc1ccc(C)c(OCC(=O)O)c1 [Compound 4a, 2-(2,5-dimethylphenoxy)acetic acid] | – | –
activated both Fe^2+-sGC and Fe^3+-sGC | typical S-shaped pattern | Cc1ccc(C)c(OCCCCC(=O)O)c1 [Compound 4c, 5-(2,5-dimethylphenoxy)pentanoic acid] | – | –
activated both Fe^2+-sGC and Fe^3+-sGC | typical S-shaped pattern | Cc1ccc(C)c(OCCCCCC(=O)O)c1 [Compound 4d, 6-(2,5-dimethylphenoxy)hexanoic acid] | diminished | activation of Fe2+-sGC [3]: tolerated
activated both Fe^2+-sGC and Fe^3+-sGC | typical S-shaped pattern | Cc1ccc(C)c(NCCCC(C)(C)C(=O)O)c1 [Compound 7a, 5-((2,5-dimethylphenyl)amino)-2,2-dimethylpentanoic acid] | – | –
does not activate sGC | – | O=C(O)CCCCCOc1ccccc1 [Compound 8b, 6-phenoxyhexanoic acid] | – | –
activated both Fe^2+-sGC and Fe^3+-sGC | bell-shaped curve | CCCCCCC(CCCOc1cc(C)ccc1C)C(=O)O (centres unmarked) [Compound 15b, 2-(3-(2,5-dimethylphenoxy)propyl)octanoic acid] | – | –
